Assay results: article PMC5033713 (Neuron, 2016)

Legend:
Type in all cases: cell-based
GluA2Del = GluA2Del (Rattus norvegicus, UniProt P19491, C610A/DEL399-404/DEL566-584/E587D/G405E/N256E/N406D/N413Q/S585D/S586T/V397L, form not given); conditions: for voltage dependence of current inhibition: GluA2Del receptor-mediated current; for Hill coefficient (nHill): GluA2Del, HEK293, 3 mM Glu co-application, −60 mV, 30 μM CTZ, logistic fit
GluA2F623A = GluA2F623A (Rattus norvegicus, UniProt P19491, F644A); experiment: Whole-cell patch-clamp, current inhibition of alanine mutant GluA2F623A
GluA2WT = GluA2WT (Rattus norvegicus, UniProt P19491); conditions: for voltage dependence of current inhibition: GluA2WT receptor-mediated current; for Hill coefficient (nHill): GluA2WT, HEK293, 3 mM Glu co-application, −60 mV, 30 μM CTZ, logistic fit
GluA2 S788A = GluA2 S788A (Rattus norvegicus, UniProt P19491, S809A); experiment: Whole-cell patch-clamp, current inhibition of alanine mutant S788A; conditions: S788 alanine substitution versus wild-type
Procedure, shortened: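 Alanine-substituted GluA2 transiently expressed in HEK293 cells. Whole-cell currents evoked by Glu via rapid theta-pipette solution exchange, co-applied with graded noncompetitive inhibitor concentrations. Normalized current concentration dependencies fitted with the logistic equation. Mutant IC50 expressed relative to the wild-type receptor value.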

GluA2D519A = GluA2D519A (Rattus norvegicus, UniProt P19491, D540A); experiment: Whole-cell patch-clamp, current inhibition of alanine mutant GluA2D519A
Procedure, shortened: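 Rat GluA2 D519A transiently expressed in HEK293 cells (Lipofectamine 2000). Whole-cell recording at −60 mV with piezo-driven theta-pipette fast solution exchange. 500 ms co-applications of 3 mM Glu with graded test compound concentrations, 30 μM CTZ present throughout, Glu alone as control. Logistic fits of normalized currents gave IC50 and nHill, n = 7 cells. IC50 also expressed relative to wild-type.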

GluA2 S615A = GluA2 S615A (Rattus norvegicus, UniProt P19491, S636A); experiment: Whole-cell patch-clamp, current inhibition of alanine mutant S615A

CNC(=O)N1N=C(c2ccc(N)cc2)c2cc3c(cc2CC1C)OCO3 (stereo not shown) [GYKI, GYKI 53655]
voltage dependence of current inhibition (GluA2Del): voltage independent | Hill coefficient (nHill) (GluA2Del): 1.29 ± 0.08 | IC50 (GluA2F623A): 153 ± 8 µM | nHill (GluA2F623A; F623A mutant, 3 mM Glu, −60 mV, 30 μM CTZ): 1.18 ± 0.07 | IC50 (GluA2WT): 14.5 ± 1.6 µM | voltage dependence of current inhibition (GluA2WT): voltage independent | Hill coefficient (nHill) (GluA2WT): 1.29 ± 0.08 | effect of substitution on inhibition (GluA2 S788A): Reduced affinity | IC50 (GluA2D519A): 3.8 ± 0.58 µM | nHill (GluA2D519A; D519A mutant, 3 mM Glu, −60 mV, 30 μM CTZ): 1.58 ± 0.12 | change in IC50 value compared to wild-type (GluA2 S615A): two orders of magnitude increase

N#Cc1ccccc1-c1cc(-c2ccccn2)cn(-c2ccccc2)c1=O [PMP, perampanel]
voltage dependence of current inhibition (GluA2Del): voltage independent | Hill coefficient (nHill) (GluA2Del): 1.08 ± 0.04 | change in IC50 value compared to wild-type (GluA2F623A; F623A mutant): two orders of magnitude increase | IC50 (GluA2WT): 0.89 ± 0.07 µM | voltage dependence of current inhibition (GluA2WT): voltage independent | Hill coefficient (nHill) (GluA2WT): 1.08 ± 0.05 | effect of substitution on inhibition (GluA2 S788A): no appreciable effect | effect of substitution on inhibition (GluA2D519A; D519 alanine substitution versus wild-type): no appreciable effect
